The list is not random: actives were taken first. Their share in the collection is about 12%.
L major viab = reduces viability of Leishmania major promastigotes. resazurin fluorescence viability. inhibition, % at 10 µM. actives 9% (n = 200,000); in the data active = inhibition above about 50%;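 note: promastigotes grown with compound for 44 hours at 28 °C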
KCC2 mod = modulates chloride dependent transport by human KCC2; AID 1456; actives 2.2% (n = 190,000); KCC2 cells, thallium flux FluoZin-2 fluorescence; B-score of Tl+ flux slope (higher = more flux/activation; lower = inhibition) at 10 µM;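 active = thallium flux slope and its plate-corrected score both differing from the plate sample mean at a set confidence after two filtering rounds, in either direction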;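 note: slope of fluorescence scaled to starting intensity during 10 to 20 s after thallium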
Diaphorase act = activates diaphorase or chemically reduces, flagging diaphorase assay artifacts | Diaphorase/resazurin coupled assay, resorufin fluorescence, 16 min; hits give high values; 1 = vehicle wells, 0 = NADH-free wells | activation factor at 20 µM | actives 0.005% (n = 190,000) | AID 1229;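 active = diaphorase activity raised at least twofold by the compound at 20 µM; inactive = activation factor below 2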
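Assay system: Purified diaphorase enzyme from Clostridium kluyveri | Amount: Enzyme 0.07 U/mL final | Dosing: Compound 20 µM once, DMSO 1% | Timing: 16 min reaction at room temperature | Detection: Fluorescence, excitation 544 nm and emission 590 nm | Evaluation: Higher resorufin formation from activation or reduction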
WT yeast gro inh = growth inhibition of WT yeast, mitochondrial fusion screen | mitochondrial fusion phenotypic screen, WT strain | inhibition, % at 10 µM | actives 2.1% (n = 190,000); in the data active = inhibition above about 58%; tested in S. cerevisiae
Diaphorase inh = counter-screen for diaphorase-based assays: diaphorase inhibitors and chemical oxidizers. actives 0.69% (n = 190,000). AID 1217. diaphorase resazurin-to-resorufin fluorescence, NADH, 16 min; bacterial (C. kluyveri) enzyme, not human. inhibition, % at 20 µM;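 active = primary screen inhibition at 20 µM above a set limit, cut at about 50% in these data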;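 note: plate controls were DMSO with full reaction for no effect and wells lacking NADH for full effect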
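System: Bacterial diaphorase enzyme (C. kluyveri) | Incubation: 16-min room-temperature incubation before reading | Benchmarks: No-NADH positive control and DMSO neutral control | Measured by: Resorufin fluorescence 544/590 nm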
ROMK primary = modulators of human ROMK potassium channel. P48048. actives 2% (n = 130,000). Tet-inducible ROMK, thallium flux fluorescence; actives lie on both sides. B-score at 10 µM;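 active = signal ratio slope over the read window, or its plate-corrected B-score, at least 3 SD from the plate mean, either direction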;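 note: B-score of the F/F0 ratio slope over 7 to 12 s after thallium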
Target sequence (P48048 whole entry, looked up): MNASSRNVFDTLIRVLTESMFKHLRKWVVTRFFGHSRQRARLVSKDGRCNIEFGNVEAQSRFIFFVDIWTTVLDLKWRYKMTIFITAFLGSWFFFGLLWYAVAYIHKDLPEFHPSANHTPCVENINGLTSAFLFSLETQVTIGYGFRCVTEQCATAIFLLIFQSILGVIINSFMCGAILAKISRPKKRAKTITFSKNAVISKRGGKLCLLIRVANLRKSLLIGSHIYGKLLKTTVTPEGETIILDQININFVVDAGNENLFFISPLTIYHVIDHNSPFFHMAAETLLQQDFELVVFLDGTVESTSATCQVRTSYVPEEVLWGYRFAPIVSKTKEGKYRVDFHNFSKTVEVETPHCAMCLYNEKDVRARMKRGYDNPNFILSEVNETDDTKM
* marks the source's active call; other numbers are inactive results; i = inactive; x = no result given.

SMILES	L major viab	KCC2 mod	Diaphorase act	WT yeast gro inh	Diaphorase inh	ROMK primary
Nc1nc(-c2cccnc2)nc(N2CCCCC2)n1	-6	0.41	0.9	-11	14	-0.58
COc1cc(OC)cc(C(=O)N2CCN(Cc3ccccc3C(F)(F)F)CC2)c1	11	x	0.8	27	22	-1.5
O=C(Nc1ccc(N2CCOCC2)c(Cl)c1)c1ccc([N+](=O)[O-])o1	100*	0.64	0.9	19	12	-0.37
Cc1[nH]c2ccccc2c1C(=O)COc1ccccc1	-2	-1.1	0.8	5	21	1.4
COC(=O)c1ccc(N2CCCCC2)c(NS(=O)(=O)c2ccc(C)cc2)c1	97*	x	0.8	52	23	-0.068
O=C(NC1CCCCC1)N1CCN(C2CCCCC2)CC1	68*	0.89	0.9	-6	15	x
COc1ccc(S(=O)(=O)N2CC3CCCN3c3cc(C(F)(F)F)ccc32)cc1 (stereo not given)	2	x	0.8	75*	16	x
COc1ccc(-c2cn3cccnc3n2)cc1NC(=O)c1ccc(Br)o1	99*	-0.095	0.9	5	10	x
COc1cc(/C=N/NC(=O)c2ccccc2)ccc1O	-2	1.1	1	0	0	0.36
CC1(C)CC2CC(C)(CN2C(=O)c2ccc([N+](=O)[O-])cc2)C1 (stereo not given)	7	-1.5	0.9	27	13	-0.46
CCCCN(CCCC)CCNC(=O)CSCc1ccc(C)cc1	83*	-1.6	0.8	-5	15	-2
Cc1ccccc1Nc1c(-c2ccccn2)nc2c(C)cccn12	37	0.024	0.9	79	5	-0.2
c1ccc(-c2ccc(OCCCNC3CCCC3)cc2)cc1	100*	0.025	1	46	1	-3
COc1ccc(-c2ccc(C3C(C#N)=C(N)Oc4n[nH]c(C)c43)o2)cc1 (stereo not given)	71*	-0.096	0.7	1	26	x
Cc1cc(C)c(NC(=O)NC(=O)C(Cl)(Cl)Cl)c(C)c1	14	-0.34	1.1	2	-7	-0.012
CCC(=O)Nc1cccc(NC(=S)NC(=O)c2ccc(C)cc2)c1	-1	-0.68	0.9	-7	9	-0.056
COc1ccc(C(=O)NNc2ccccc2)cc1	92*	-0.051	1.1	30	-6	x
CCN(Cc1ccncc1)C(=O)c1cccs1	-5	-1.1	0.8	-10	20	0.32
O=C(c1cn(-c2ccccc2)nc1-c1cccs1)N1CCN(c2ccccn2)CC1	57*	-0.42	0.7	45	31	-2
Cc1nn(Cc2ccccc2)c(C)c1NC(=O)CSc1nc2sc3c(c2c(=O)n1C)CCC3	12	-1.2	x	x	x	-2
Cc1cccc(NC(=O)c2ccc(N(C)C3CCCCC3)c([N+](=O)[O-])c2)n1	20	x	0.8	-13	17	x
CCN1CCN(Cc2c(O)ccc3c2O/C(=C\C=C\c2ccccc2OC)C3=O)CC1	69*	i	0.9	-3	11	x
CCCOC(=O)c1ccc(NC(=O)CSC2=Nc3ccccc3C3CC=NN23)cc1 (stereo not given)	98*	0.73	0.9	-4	15	0.68
O=C(OCC(O)CN1CCCCC1)C12CC3CC(CC(C3)C1)C2 (stereo not given)	91*	x	0.9	1	12	-0.95
CCCCN1C(=O)CC(Sc2ncccc2C(=O)O)C1=O (stereo not given)	-7	0.44	1	17	1	1.2
SMILES	L major viab	KCC2 mod	Diaphorase act	WT yeast gro inh	Diaphorase inh	ROMK primary
Cc1ccc(NC(=O)Cc2c[nH]c3ccccc23)cc1S(=O)(=O)N1CCCCCC1	92*	-0.79	0.8	-3	21	-0.52
CC12CCC(C(=O)N(CC(O)CN3CCN(Cc4ccccc4)CC3)C1=O)C2(C)C (stereo not given)	x	-1.1	x	x	x	-0.043
CCc1ccc(C2C(C#N)=C(N)C(C#N)(C#N)C3=CCC(C(C)(C)C)CC32)cc1 (stereo not given)	96*	-1.4	0.7	49	31	x
CC(=O)Nc1ccc(S(=O)(=O)NCc2csc(-c3cccnc3)n2)cc1	-2	3.2*	0.8	5	24	0.16
OC1CCCN(CC(O)COC(c2ccccc2)c2ccccc2)C1 (stereo not given)	x	-0.6	x	x	x	x
COc1ccc(C)cc1NC(=O)NCc1ccc(F)cc1	1	-0.84	1.1	3	-12	0.0042
O=C(O)c1ccc(N/N=C/C=C/c2ccccc2[N+](=O)[O-])cc1	1	0.68	0.7	-23	29	1.1
O=S(=O)(c1ccc(NC(=S)NN=C(Cc2ccccc2)Cc2ccccc2)cc1)N1CCOCC1	92*	x	0.7	-6	28	x
CCNC(=O)C1CC(=O)N(c2ccc(Br)cc2)C1 (stereo not given)	-8	x	0.9	-11	12	x
CCC(=C(c1ccc(OC)cc1)c1ccc(OC)cc1)c1cn(CC(O)CN2CCN(C)CC2)c2ccccc12 (stereo not given)	100*	-0.12	1.3	80*	-35	-1.2
Cc1ccc(NC(=O)c2nc[nH]c2C(=O)Nc2ccc(C)cc2)cc1	-5	-0.93	1	13	5	x
Cc1cc(C)n(-c2nc(NCCC(C)C)c3c4c(sc3n2)COC(C)(C)C4)n1	71*	-1.8	0.8	80*	16	x
O=C(c1ccc2c(=O)n3c(nc2c1)CCCCC3)N1CCN(C(c2ccccc2)c2ccccc2)CC1	40	-0.69	0.8	52	17	-0.82
O=c1c2ccccc2nc(/C=C/c2ccc([N+](=O)[O-])cc2)n1CCCO	60*	-0.38	0.8	-8	24	-0.88
CCCCNC(=O)Nc1cc(C(=O)OC)ccc1Cl	20	x	1	-9	3	-0.84
O=[N+]([O-])c1cccc(-n2nnnc2CN2CCCC2)c1	-2	-0.08	0.9	4	6	0.73
O=C(O)CCn1nnc(-c2ccccc2)n1	-4	0.15	1	-16	4	0.075
CC1(C)CC(N2CCCC2)=CC(=[N+]2CCCCCC2)C1	100*	0.54	1	1	0	-0.74
O=C(/C=C/c1cccs1)NC(=S)NNC(=O)Cc1cccs1	64*	1.8	1	-10	-1	x
O=C(COC(=O)C1CC2C=CC1C2)NCCc1ccccc1 (stereo not given)	5	0.15	1.1	11	-7	x
Cc1ccccc1NC(=O)CN1C(=S)NC(C)(C)CC1C (stereo not given)	53*	1.2	1	17	0	0.97
O=C(c1cc(-c2ccccc2)on1)N1CCN(Cc2ccc3c(c2)OCO3)CC1	90*	-0.18	0.9	-16	10	-1.4
C=CCN1C(=O)C(C)S/C1=N\S(=O)(=O)c1ccc(Cl)cc1 (stereo not given)	52*	0.96	1.1	7	-13	0.41

Screening data as filed in PubChem BioAssay.
